The test system of data set [1] is Rattus norvegicus. In words: Ex vivo displacement of [3H]pyrilamine from histamine H1 receptor in Sprague-Dawley rat cerebral cortex at 3 mg/kg, po by imaging analysis. The data set is classed as functional. The method, boiled down:
(§1)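 Rats were dosed orally (vehicle 0.5% HPMC) and brains removed 2 h later. 14 μm coronal sections were incubated with 1 nM [3H]pyrilamine in 50 mM Tris-HCl, pH 7.5, for 10 min at room temperature. Nonspecific binding with 10 μM pyrilamine. Phosphoimager read after 7 days; occupancy measured in cortex.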
(In general: Loss of bound radioactivity is the signal in a displacement assay; it reports binding, not function.)

The nature of data set [2]: Plasma concentration at Tmax in Sprague-Dawley rat hypnotic model at 1 mg/kg, po administered during active phase. Format: ADME, organism-based. Also on record: dose 1 mg/kg, route oral.
Data set [3] is described as follows: Half life in Sprague-Dawley rat at 0.5 mg/kg, iv and 1 mg/kg, po. Format: ADME, organism-based. The settings on record: in vivo. The gist of the method: (§2)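 Male Sprague-Dawley rats, cassette dosing. Compounds were given as an iv bolus and as an oral suspension. Blood samples were taken at intervals up to 24 h, processed by protein precipitation and analysed by HPLC-MS/MS.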

The test system of data set [4] is Rattus norvegicus. The data set can be described thus: Hypnotic activity in Sprague-Dawley rat assessed as non-rapid eye movement sleep at 3 mg/kg, po administered during active phase. The data set is classed as functional. The gist of the method: (§3)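 Male Sprague-Dawley rats (275-300 g) carried implanted telemetric EEG/EMG transmitters and were used 3 weeks after surgery. Oral dosing (2 mL/kg) was given 6 h after lights off (CT18) in a randomized crossover versus vehicle. Recording ran for 5 h in 10 s epochs scored by FFT. n = 8, mean ± SEM; one-way ANOVA with Dunnett's test.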

Data set [5] deals with Rattus norvegicus. In words: Ex vivo displacement of [3H]pyrilamine from histamine H1 receptor in Sprague-Dawley rat cerebral cortex at 10 mg/kg, po by imaging analysis. The data set is classed as functional. The method, boiled down: as §1
The test system of data set [6] is Rattus norvegicus. The data set can be described thus: Ex vivo displacement of [3H]ketanserin from 5HT2A receptor in Sprague-Dawley rat cerebral cortex at 3 mg/kg, po by imaging analysis. The data set is classed as functional. The method, boiled down:
(§4)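 Rats were dosed orally (vehicle 0.5% HPMC) and brains removed 2 h later. 14 μm coronal sections were incubated with 1 nM [3H]ketanserin in 50 mM Tris-HCl with 10 mM MgCl2, pH 7.5, for 10 min at room temperature. Nonspecific binding with 10 μM mianserin. Phosphoimager read after 7 days; occupancy measured in cortex.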

The nature of data set [7]: Ratio of drug level in brain to blood in Sprague-Dawley rat at 0.5 mg/kg, iv and 1 mg/kg, po. Format: ADME, organism-based. To be noted: read-out: BBR. The method, boiled down:
(§5)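 Male Sprague-Dawley rats, cassette dosing, iv bolus or oral suspension. Blood and brain levels were measured by protein precipitation and HPLC-MS/MS. Brain:blood ratio was taken from AUC0-8h after oral dosing, or at 1 h after iv dosing for one compound.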

The nature of data set [8]: Volume of distribution at steady state in Sprague-Dawley rat at 0.5 mg/kg, iv and 1 mg/kg, po. The data set is classed as ADME, organism-based. To be noted: in vivo, read-out: Vdss. The gist of the method:
as §2

Data set [9] in a line: Fraction unbound in rat brain. The data set is classed as ADME, tissue-based.
Data set [10] is described as follows: Cmax in Sprague-Dawley rat hypnotic model at 1 mg/kg, po administered during active phase measured after 2 hrs. The data set is classed as ADME, organism-based. Further details: dose 1 mg/kg, route oral. The settings on record: in vivo.
For data set [11], the target named is Cytochrome P450 2C19 (Homo sapiens, UniProt P33261). In words: Inhibition of human CYP2C19 transfected in bactosome expression system by spectrofluorimetry. Format: ADME. The method, boiled down: (§6)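 Recombinant human CYP Bactosomes (0.1 mg/mL) in 50 mM phosphate buffer, pH 7.4. Compound at 0.1-10 μM was preincubated with fluorogenic substrate for 10 min at 37 °C, and the reaction was started with an NADPH regenerating system. Metabolite fluorescence was followed for 10 min. Substrates: 1A2 ethoxyresorufin 0.5 μM; 2C9 FCA 50 μM; 2C19 BMC 10 μM; 2D6 MMC 10 μM; 3A4 DEF 1 μM or 7-BQ 25 μM. Run in triplicate.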
Cytochrome P450 2C19, sequence (P33261 whole entry): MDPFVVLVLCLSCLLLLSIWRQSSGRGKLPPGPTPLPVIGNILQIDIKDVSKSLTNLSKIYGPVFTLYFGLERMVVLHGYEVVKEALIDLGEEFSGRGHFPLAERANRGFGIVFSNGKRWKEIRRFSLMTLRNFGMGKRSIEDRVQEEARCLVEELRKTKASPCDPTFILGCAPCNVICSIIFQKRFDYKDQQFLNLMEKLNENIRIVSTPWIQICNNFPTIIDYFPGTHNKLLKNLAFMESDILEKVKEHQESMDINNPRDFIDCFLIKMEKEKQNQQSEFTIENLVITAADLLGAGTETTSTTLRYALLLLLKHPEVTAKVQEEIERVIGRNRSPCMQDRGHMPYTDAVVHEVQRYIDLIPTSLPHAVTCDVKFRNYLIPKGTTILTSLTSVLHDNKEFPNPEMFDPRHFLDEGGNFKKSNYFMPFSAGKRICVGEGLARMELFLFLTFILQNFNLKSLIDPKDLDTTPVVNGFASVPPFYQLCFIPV

Data set [12] has as its target Voltage-gated inwardly rectifying potassium channel KCNH2 (Homo sapiens, UniProt Q12809). The data set can be described thus: Displacement of [3H]dofetilide from human ERG by scintillation proximity assay.
Data set [13] is described as follows: Blood clearance in Sprague-Dawley rat at 0.5 mg/kg, iv and 1 mg/kg, po. Format: ADME, organism-based. The settings on record: whole blood. The gist of the method:
as §2

Data set [14] deals with Rattus norvegicus. The data set can be described thus: Hypnotic activity in Sprague-Dawley rat assessed as total sleep time at 1 mg/kg, po administered during active phase. The data set is classed as functional. The method, boiled down: as §3
Data set [15] relates to Rattus norvegicus. The data set can be described thus: Ex vivo displacement of [3H]pyrilamine from histamine H1 receptor in Sprague-Dawley rat cerebral cortex at 1 mg/kg, po by imaging analysis. The data set is classed as functional. The gist of the method: as §1
Data set [16] relates to Rattus norvegicus. The data set can be described thus: Hypnotic activity in Sprague-Dawley rat assessed as total sleep time at 10 mg/kg, po administered during active phase. Format: functional. The method, boiled down: as §3
For data set [17], the system named is Rattus norvegicus. In words: Ex vivo displacement of [3H]ketanserin from 5HT2A receptor in Sprague-Dawley rat cerebral cortex at 10 mg/kg, po by imaging analysis. Format: functional. The gist of the method: as §4
The subject of data set [18] is Rattus norvegicus. The data set can be described thus: Ex vivo displacement of [3H]ketanserin from 5HT2A receptor in Sprague-Dawley rat cerebral cortex at 1 mg/kg, po by imaging analysis. Format: functional. The gist of the method:
as §4

Data set [19] can be described thus: Plasma concentration at Tmax in Sprague-Dawley rat hypnotic model at 10 mg/kg, po administered during active phase. Further details: dose 10 mg/kg, route oral. Format: ADME, organism-based.
The target of data set [20] is Cytochrome P450 3A4 (Homo sapiens, UniProt P08684). The data set can be described thus: Inhibition of human CYP3A4 transfected in bactosome expression system by spectrofluorimetry. The data set is classed as ADME. The gist of the method: as §6
Cytochrome P450 3A4, sequence (P08684 whole entry): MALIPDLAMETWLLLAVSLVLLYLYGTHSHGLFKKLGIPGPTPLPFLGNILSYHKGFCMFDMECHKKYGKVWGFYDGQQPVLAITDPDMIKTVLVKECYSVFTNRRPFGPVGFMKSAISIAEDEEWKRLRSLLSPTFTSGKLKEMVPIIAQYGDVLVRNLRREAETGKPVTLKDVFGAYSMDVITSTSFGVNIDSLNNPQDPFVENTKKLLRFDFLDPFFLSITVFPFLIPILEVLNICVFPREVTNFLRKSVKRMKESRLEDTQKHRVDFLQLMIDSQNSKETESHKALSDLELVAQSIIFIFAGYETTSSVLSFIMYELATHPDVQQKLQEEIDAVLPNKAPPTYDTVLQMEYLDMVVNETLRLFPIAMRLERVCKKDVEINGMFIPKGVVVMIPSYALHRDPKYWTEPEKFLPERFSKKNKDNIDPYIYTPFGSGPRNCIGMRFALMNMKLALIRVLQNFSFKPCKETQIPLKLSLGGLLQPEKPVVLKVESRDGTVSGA
Data set [21] can be described thus: Oral bioavailability in Sprague-Dawley rat at 1 mg/kg. To be noted: in vivo. Format: ADME, organism-based. The gist of the method:
as §2

Data set [22] is described as follows: Plasma concentration at Tmax in Sprague-Dawley rat hypnotic model at 3 mg/kg, po administered during active phase. Further details: dose 3 mg/kg, route oral. Format: ADME, organism-based.
Data set [23] in a line: Volume of distribution at steady state in Sprague-Dawley rat at 1 mg/kg, iv and 3 mg/kg, po. Format: ADME, organism-based. The settings on record: in vivo, read-out: Vdss. The method, boiled down:
as §2

Data set [24] in a line: Blood clearance in Sprague-Dawley rat at 1 mg/kg, iv and 3 mg/kg, po. The data set is classed as ADME, organism-based. To be noted: whole blood. The gist of the method:
as §2

Data set [25] in a line: Half life in Sprague-Dawley rat at 1 mg/kg, iv and 3 mg/kg, po. Format: ADME, organism-based. To be noted: in vivo. The method, boiled down:
as §2

A short description of data set [26]: Ratio of drug level in brain to blood in Sprague-Dawley rat at 1 mg/kg, iv and 3 mg/kg, po. Format: ADME, organism-based. To be noted: read-out: BBR. The gist of the method:
as §5

Data set [27] in a line: Cmax in Sprague-Dawley rat hypnotic model at 3 mg/kg, po administered during active phase measured after 2 hrs. Format: ADME, organism-based. Further details: dose 3 mg/kg, route oral. To be noted: in vivo.
Data set [28] can be described thus: Oral bioavailability in Sprague-Dawley rat at 3 mg/kg. The data set is classed as ADME, organism-based. To be noted: in vivo. The gist of the method:
as §2

We go through three compounds from ChEMBL document CHEMBL1275351, “Novel spirotetracyclic zwitterionic dual H(1)/5-HT(2A) receptor antagonists for the treatment of sleep disorders” (J Med Chem, 2010).

One may read the Cmax as the peak of the concentration-time curve. Usually half-life stands for the time in which the quantity being followed falls by half. A higher half-life goes with slow decline. As a reminder, the fraction unbound is free concentration divided by total concentration. The IC50 is the midpoint of a concentration-inhibition curve. Lower therefore signals inhibition by little substance. One may read the bioavailability as the share of a dose that reaches the circulation, judged against a reference dose that is usually intravenous. Read a high bioavailability as good availability.

Voltage-gated inwardly rectifying potassium channel KCNH2, sequence (Q12809 whole entry): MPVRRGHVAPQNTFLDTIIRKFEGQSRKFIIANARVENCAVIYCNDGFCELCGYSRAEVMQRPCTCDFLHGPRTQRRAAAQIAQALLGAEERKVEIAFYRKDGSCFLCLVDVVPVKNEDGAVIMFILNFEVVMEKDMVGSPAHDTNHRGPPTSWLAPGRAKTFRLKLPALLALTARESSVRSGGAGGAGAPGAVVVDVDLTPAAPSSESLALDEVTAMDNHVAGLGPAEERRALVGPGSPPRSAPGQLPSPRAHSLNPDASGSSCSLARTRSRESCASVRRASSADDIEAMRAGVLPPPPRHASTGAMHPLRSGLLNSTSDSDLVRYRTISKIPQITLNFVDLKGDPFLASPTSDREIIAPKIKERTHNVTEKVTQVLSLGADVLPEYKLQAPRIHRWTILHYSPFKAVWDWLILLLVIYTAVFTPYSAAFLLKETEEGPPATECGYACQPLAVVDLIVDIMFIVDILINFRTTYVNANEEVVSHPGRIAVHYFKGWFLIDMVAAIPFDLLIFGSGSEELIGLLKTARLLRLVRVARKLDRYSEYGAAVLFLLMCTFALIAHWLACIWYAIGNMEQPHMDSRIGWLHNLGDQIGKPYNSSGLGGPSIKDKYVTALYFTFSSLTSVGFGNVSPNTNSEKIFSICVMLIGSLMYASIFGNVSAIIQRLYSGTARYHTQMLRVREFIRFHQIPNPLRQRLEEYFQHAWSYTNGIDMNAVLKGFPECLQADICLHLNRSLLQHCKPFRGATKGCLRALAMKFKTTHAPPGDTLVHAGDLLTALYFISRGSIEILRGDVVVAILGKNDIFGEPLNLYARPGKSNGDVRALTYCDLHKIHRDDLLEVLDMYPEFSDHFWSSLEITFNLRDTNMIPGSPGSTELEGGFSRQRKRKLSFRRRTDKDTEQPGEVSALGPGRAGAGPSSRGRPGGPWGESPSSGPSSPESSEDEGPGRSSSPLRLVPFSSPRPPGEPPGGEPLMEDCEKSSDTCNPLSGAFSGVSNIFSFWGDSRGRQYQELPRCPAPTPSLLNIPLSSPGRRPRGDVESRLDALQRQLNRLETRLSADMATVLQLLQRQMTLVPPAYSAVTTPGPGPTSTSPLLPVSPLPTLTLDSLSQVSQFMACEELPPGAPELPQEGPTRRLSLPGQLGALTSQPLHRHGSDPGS

Turning to `O=C(O)C1CCN(C2CC[C@]3(Cc4ccccc4Cc4ccccc43)C2)CC1` (stereo partly specified), the Activity in data set [1] came out at 35%; in data set [5] it was 55%; in data set [6] it was 5.6%; in data set [15], 30%; in data set [17] it was 18%; in [18], 0%. The Cmax turned out to be 119 ng/mL in [2], 216 ng/mL in data set [10], 755 ng/mL in data set [19] and 303 ng/mL in data set [22]. The compound also gave a half-life in data set [3] of 1.9 h. Also, the Time came out at 94.2 min in [4], 94.4 min in [14] and 105.2 min in [16]. For the same compound, the Kp in data set [7] stood at 0.5. The Vd in [8] turned out to be 2.9 L/kg. For the same compound, the fraction unbound in [9] is 0.031. For the same compound, the IC50 in data set [11] is above 10 µM; in data set [12] it was above 63.1 µM; in data set [20] it was above 10 µM. Moreover, the clearance in data set [13] turned out to be 21 mL/min/kg. In addition, in [21], the bioavailability came to 65%.
As to `O=C(O)C1CN(C2CC[C@]3(Cc4ccccc4Cc4ccccc43)C2)C1` (stereo partly specified), the Activity is given as 45% in data set [1]; 66% in data set [5]; 24% in data set [6]; 16% in data set [15]; 47% in data set [17]; 0.9% in [18]. Besides, the Cmax is 127 ng/mL in data set [2], 626 ng/mL in data set [27], 1220 ng/mL in data set [19] and 417 ng/mL in data set [22]. For the same compound, the Time in data set [4] worked out at 118.6 min; in data set [14] it was 98.1 min; in [16] it was 145.2 min. Also, the Vd in data set [23] turned out to be 2.1 L/kg. In data set [24], this compound registered a clearance of 9 mL/min/kg. In data set [25], this compound showed a half-life of 3.1 h. Besides, the fraction unbound in data set [9] came to 0.032. Moreover, the IC50 in data set [11] is above 10 µM; in [12], above 50.1 µM; in data set [20], above 10 µM. Also, the Kp in [26] stood at 0.1. This compound returned a bioavailability in [28] of 54%.
`O=C(O)C1CN(C2CCC3(Cc4ccccc4Oc4ccccc43)C2)C1` (stereo unspecified) showed a half-life in [3] of 1.9 h. For the same compound, the values for the Time in data set [4], in data set [14] and in data set [16] were 123.2 min, 120.7 min and 155.7 min, respectively. Further, the Kp in data set [7] stood at 0.2. Moreover, the Vd in [8] was 1.9 L/kg. The fraction unbound in data set [9] amounted to 0.04. Further, the results for the IC50 in data set [11], in data set [12] and in data set [20] were above 10 µM, above 50.1 µM and above 10 µM, respectively. Also, the clearance in data set [13] was 13 mL/min/kg. Also, in data set [21], the bioavailability stood at 100%.
